Source: ChEMBL document CHEMBL5058577, “EUbOPEN Chemogenomics Library 2 (Multiplex)” (2022)

Tested on: U2OS
Experiment: Multiplex assay against U2OS
Assay type: toxicity, cell-based
Conditions: human
How it was run: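 Phenotypes for tubulin, mitochondrial mass and membrane permeability are expressed as per cents of healthy-nucleus cells. Cells were stained live at seeding with Hoechst33342, BioTracker Green Microtubule Cytoskeleton Dye, MitoTracker Red and Annexin V Alexa Fluor 680, then imaged after compound addition on a CQ1 microscope at 37°C and 5% CO2. Machine-learning gating in CellPathfinder separated Hoechst high-intensity objects from normal cells, divided normal cells by nuclear state (healthy, pyknosed, fragmented) and divided pyknosed cells into mitotic or apoptotic.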

[1] = 12 h, 1 µM, compound concentration 1 uM, replicate 1
[2] = 12 h, 1 µM, compound concentration 1 uM, replicate 2
[3] = 12 h, 10 µM, compound concentration 10 uM, replicate 1
[4] = 12 h, 10 µM, compound concentration 10 uM, replicate 2
[5] = 24 h, 1 µM, compound concentration 1 uM, replicate 1
[6] = 24 h, 1 µM, compound concentration 1 uM, replicate 2
[7] = 24 h, 10 µM, compound concentration 10 uM, replicate 1
[8] = 24 h, 10 µM, compound concentration 10 uM, replicate 2
[9] = 48 h, 1 µM, compound concentration 1 uM, replicate 1
[10] = 48 h, 1 µM, compound concentration 1 uM, replicate 2
[11] = 48 h, 10 µM, compound concentration 10 uM, replicate 1
[12] = 48 h, 10 µM, compound concentration 10 uM, replicate 2

CSCC[C@H](NC=O)C(=O)N[C@@H](CC(C)C)C(=O)N[C@@H](Cc1ccccc1)C(=O)O
Population Apoptotic (%) [1]: 73% | Population Fragmented Nuclei (%) [1]: 29% | Population Mitochondria Different-Phenotype (%) [1]: 4% | Population Mitotic Cells (%) [1]: 26% | Total Cell Count [1]: 254 | Population Apoptotic (%) [2]: 100% | Population Fragmented Nuclei (%) [2]: 17% | Population Healthy Nuclei (%) [2]: 75% | Population Mitochondria Different-Phenotype (%) [2]: 3% | Population Mitotic Cells (%) [2]: 0% | Total Cell Count [2]: 135 | Population Apoptotic (%) [3]: 69% | Population Fragmented Nuclei (%) [3]: 23% | Population Healthy Nuclei (%) [3]: 70% | Population Mitochondria Different-Phenotype (%) [3]: 1% | Population Mitotic Cells (%) [3]: 30% | Total Cell Count [3]: 202 | Population Apoptotic (%) [4]: 90% | Population Fragmented Nuclei (%) [4]: 16% | Population Healthy Nuclei (%) [4]: 74% | Population Membrane Permeable-Phenotype (%) [4]: 4% | Population Mitochondria Different-Phenotype (%) [4]: 2% | Total Cell Count [4]: 123 | Population Apoptotic (%) [5]: 91% | Population Fragmented Nuclei (%) [5]: 24% | Population Mitochondria Different-Phenotype (%) [5]: 3% | Population Mitotic Cells (%) [5]: 8% | Total Cell Count [5]: 288 | Population Apoptotic (%) [6]: 90% | Population Fragmented Nuclei (%) [6]: 17% | Population Healthy Nuclei (%) [6]: 75% | Population Mitochondria Different-Phenotype (%) [6]: 0% | Total Cell Count [6]: 147 | Population Apoptotic (%) [7]: 76% | Population Fragmented Nuclei (%) [7]: 23% | Population Healthy Nuclei (%) [7]: 68% | Population Mitochondria Different-Phenotype (%) [7]: 1% | Population Mitotic Cells (%) [7]: 23% | Total Cell Count [7]: 247 | Population Apoptotic (%) [8]: 100% | Population Fragmented Nuclei (%) [8]: 19% | Population Healthy Nuclei (%) [8]: 70% | Population Membrane Permeable-Phenotype (%) [8]: 8% | Population Mitochondria Different-Phenotype (%) [8]: 2% | Population Mitotic Cells (%) [8]: 0% | Total Cell Count [8]: 147 | Population Fragmented Nuclei (%) [9]: 16% | Population Healthy Nuclei (%) [9]: 75% | Population Membrane Permeable-Phenotype (%) [9]: 4% | Population Mitochondria Different-Phenotype (%) [9]: 3% | Population Mitotic Cells (%) [9]: 15% | Total Cell Count [9]: 411 | Population Fragmented Nuclei (%) [10]: 18% | Population Healthy Nuclei (%) [10]: 68% | Population Mitochondria Different-Phenotype (%) [10]: 1% | Population Mitotic Cells (%) [10]: 3% | Total Cell Count [10]: 202 | Population Apoptotic (%) [11]: 90% | Population Fragmented Nuclei (%) [11]: 20% | Population Healthy Nuclei (%) [11]: 70% | Population Membrane Permeable-Phenotype (%) [11]: 4% | Population Mitochondria Different-Phenotype (%) [11]: 2% | Population Mitotic Cells (%) [11]: 9% | Total Cell Count [11]: 362 | Population Apoptotic (%) [12]: 100% | Population Fragmented Nuclei (%) [12]: 53% | Population Healthy Nuclei (%) [12]: 25% | Population Membrane Permeable-Phenotype (%) [12]: 80% | Population Mitochondria Different-Phenotype (%) [12]: 50% | Population Mitotic Cells (%) [12]: 0% | Total Cell Count [12]: 41

Cc1nc2ccc(Oc3ccc(F)cc3)cc2c(=O)n1C[C@H]1CCCN(C(C)C)C1.Cl
Population Apoptotic (%) [1]: 83% | Population Fragmented Nuclei (%) [1]: 25% | Population Healthy Nuclei (%) [1]: 64% | Population Hoechst High Intensity Objects (%) [1]: 3% | Population Membrane Permeable-Phenotype (%) [1]: 9% | Population Mitochondria Different-Phenotype (%) [1]: 3% | Population Mitotic Cells (%) [1]: 16% | Population Normal (%) [1]: 96% | Population Pyknosed Nuclei (%) [1]: 10% | Population Tubulin-Different-Phenotype (%) [1]: 7% | Total Cell Count [1]: 244 | Population Apoptotic (%) [2]: 60% | Population Fragmented Nuclei (%) [2]: 14% | Population Healthy Nuclei (%) [2]: 81% | Population Hoechst High Intensity Objects (%) [2]: 1% | Population Membrane Permeable-Phenotype (%) [2]: 17% | Population Mitochondria Different-Phenotype (%) [2]: 7% | Population Mitotic Cells (%) [2]: 40% | Population Normal (%) [2]: 98% | Population Pyknosed Nuclei (%) [2]: 4% | Population Tubulin-Different-Phenotype (%) [2]: 9% | Total Cell Count [2]: 125 | Population Apoptotic (%) [3]: 65% | Population Fragmented Nuclei (%) [3]: 25% | Population Healthy Nuclei (%) [3]: 59% | Population Hoechst High Intensity Objects (%) [3]: 3% | Population Membrane Permeable-Phenotype (%) [3]: 58% | Population Mitochondria Different-Phenotype (%) [3]: 61% | Population Mitotic Cells (%) [3]: 35% | Population Normal (%) [3]: 96% | Population Pyknosed Nuclei (%) [3]: 15% | Population Tubulin-Different-Phenotype (%) [3]: 63% | Total Cell Count [3]: 268 | Population Apoptotic (%) [4]: 78% | Population Fragmented Nuclei (%) [4]: 24% | Population Healthy Nuclei (%) [4]: 58% | Population Hoechst High Intensity Objects (%) [4]: 4% | Population Membrane Permeable-Phenotype (%) [4]: 25% | Population Mitochondria Different-Phenotype (%) [4]: 75% | Population Mitotic Cells (%) [4]: 21% | Population Normal (%) [4]: 95% | Population Pyknosed Nuclei (%) [4]: 17% | Population Tubulin-Different-Phenotype (%) [4]: 47% | Total Cell Count [4]: 86 | Population Apoptotic (%) [5]: 78% | Population Fragmented Nuclei (%) [5]: 23% | Population Healthy Nuclei (%) [5]: 65% | Population Hoechst High Intensity Objects (%) [5]: 4% | Population Membrane Permeable-Phenotype (%) [5]: 7% | Population Mitochondria Different-Phenotype (%) [5]: 5% | Population Mitotic Cells (%) [5]: 21% | Population Normal (%) [5]: 95% | Population Pyknosed Nuclei (%) [5]: 10% | Population Tubulin-Different-Phenotype (%) [5]: 4% | Total Cell Count [5]: 276 | Population Apoptotic (%) [6]: 80% | Population Fragmented Nuclei (%) [6]: 21% | Population Healthy Nuclei (%) [6]: 71% | Population Hoechst High Intensity Objects (%) [6]: 2% | Population Membrane Permeable-Phenotype (%) [6]: 11% | Population Mitochondria Different-Phenotype (%) [6]: 9% | Population Mitotic Cells (%) [6]: 20% | Population Normal (%) [6]: 97% | Population Pyknosed Nuclei (%) [6]: 6% | Population Tubulin-Different-Phenotype (%) [6]: 8% | Total Cell Count [6]: 146 | Population Apoptotic (%) [7]: 77% | Population Fragmented Nuclei (%) [7]: 25% | Population Healthy Nuclei (%) [7]: 57% | Population Hoechst High Intensity Objects (%) [7]: 4% | Population Membrane Permeable-Phenotype (%) [7]: 37% | Population Mitochondria Different-Phenotype (%) [7]: 63% | Population Mitotic Cells (%) [7]: 22% | Population Normal (%) [7]: 95% | Population Pyknosed Nuclei (%) [7]: 16% | Population Tubulin-Different-Phenotype (%) [7]: 47% | Total Cell Count [7]: 297 | Population Apoptotic (%) [8]: 76% | Population Fragmented Nuclei (%) [8]: 22% | Population Healthy Nuclei (%) [8]: 52% | Population Hoechst High Intensity Objects (%) [8]: 6% | Population Membrane Permeable-Phenotype (%) [8]: 22% | Population Mitochondria Different-Phenotype (%) [8]: 62% | Population Mitotic Cells (%) [8]: 23% | Population Normal (%) [8]: 93% | Population Pyknosed Nuclei (%) [8]: 24% | Population Tubulin-Different-Phenotype (%) [8]: 40% | Total Cell Count [8]: 91 | Population Apoptotic (%) [9]: 84% | Population Fragmented Nuclei (%) [9]: 19% | Population Healthy Nuclei (%) [9]: 69% | Population Hoechst High Intensity Objects (%) [9]: 1% | Population Membrane Permeable-Phenotype (%) [9]: 7% | Population Mitochondria Different-Phenotype (%) [9]: 5% | Population Mitotic Cells (%) [9]: 15% | Population Normal (%) [9]: 98% | Population Pyknosed Nuclei (%) [9]: 10% | Population Tubulin-Different-Phenotype (%) [9]: 4% | Total Cell Count [9]: 371 | Population Apoptotic (%) [10]: 93% | Population Healthy Nuclei (%) [10]: 72% | Population Hoechst High Intensity Objects (%) [10]: 0% | Population Mitotic Cells (%) [10]: 6% | Population Normal (%) [10]: 99% | Population Pyknosed Nuclei (%) [10]: 7% | Population Tubulin-Different-Phenotype (%) [10]: 6% | Total Cell Count [10]: 213 | Population Apoptotic (%) [11]: 77% | Population Fragmented Nuclei (%) [11]: 29% | Population Healthy Nuclei (%) [11]: 54% | Population Hoechst High Intensity Objects (%) [11]: 5% | Population Membrane Permeable-Phenotype (%) [11]: 29% | Population Mitochondria Different-Phenotype (%) [11]: 36% | Population Mitotic Cells (%) [11]: 22% | Population Normal (%) [11]: 94% | Population Pyknosed Nuclei (%) [11]: 16% | Population Tubulin-Different-Phenotype (%) [11]: 23% | Total Cell Count [11]: 380 | Population Apoptotic (%) [12]: 88% | Population Healthy Nuclei (%) [12]: 51% | Population Hoechst High Intensity Objects (%) [12]: 8% | Population Membrane Permeable-Phenotype (%) [12]: 27% | Population Mitochondria Different-Phenotype (%) [12]: 41% | Population Mitotic Cells (%) [12]: 11% | Population Normal (%) [12]: 91% | Population Pyknosed Nuclei (%) [12]: 19% | Population Tubulin-Different-Phenotype (%) [12]: 35% | Total Cell Count [12]: 103
